Measurements: ChEMBL document CHEMBL4138219, “Pyrano[3,2-a]carbazole alkaloids as effective agents against ischemic stroke in vitro and in vivo” (Eur J Med Chem, 2018)
Calls of active or inactive are those of the source. No cut-off for these calls is given here.

Key:
[1] = Antioxidant activity assessed as free radical scavenging activity at 25 mg/ml by ESR method; format: functional
Summary of the method: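 ESR spin-trapping was done at room temperature. 50 mmol/L TEMP and 25 mg/mL compound were mixed in DMSO and exposed to UVA light for 1 min before recording. Settings were 10 mW microwave power, 1 G field modulation and 150 G scan width.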

Cortical neurone [2] = assay: Neuroprotective activity against H2O2-induced damage in Sprague-Dawley rat primary cortical neurons assessed as cell viability at 50 uM after 24 hrs by MTT assay (reference value: 70 +/- 2.6%); format: functional; conditions: read-out: Activity
Cortical neurone [3] = assay: Neuroprotective activity against H2O2-induced damage in Sprague-Dawley rat primary cortical neurons assessed as cell viability at 10 uM after 24 hrs by MTT assay (reference value: 70 +/- 2.6%); format: functional; conditions: read-out: Activity
Rattus norvegicus [4] = assay: Anti-cerebral ischemia in Sprague-Dawley rat middle cerebral artery occlusion and reperfusion model assessed as decrease in brain infract volume at 20 to 40 mg/kg administered via oral gavage as qd for 7 days measured on day 7 post reperfusion by TTC staining-based assay; format: functional, organism-based
Summary of the method: (§1)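 Male Sprague-Dawley rats (260e280 g) randomised to MCAO/R, MCAO/R + NBP 80 mg/kg, or MCAO/R + compound at 20, 40 or 80 mg/kg. Rats without neurological impairment, or dead after reperfusion at 0 h, were excluded. On day 7, rats were transcardially perfused with PBS. Brains were cut into six 2-mm sections and stained with 1.5% TTC. Infarct = right pale area/left non-ischemic area, expressed as % of the MCAO/R group.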

[5] = Plasma concentration in Sprague-Dawley rat at 40 mg/kg administered via oral gavage measured at 0.25 hrs by LC-MS/MS method; format: ADME, organism-based
Summary of the method: (§2)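 For the time-course, male SD rats (260–280 g) received a single 40 mg/kg oral gavage dose and were killed at 0.083, 0.25, 0.5, 1, 2, 4, 6, 8, 12 and 24 h (n = 3 each). Plasma and brain homogenate (three volumes of saline) were protein-precipitated, centrifuged, and analyzed by validated LC-MS/MS. Results are given as mean ± SD.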

[6] = AUC (0 to t) in Sprague-Dawley rat plasma at 40 mg/kg administered via oral gavage by LC-MS/MS method; format: ADME, organism-based
[7] = Plasma concentration in Sprague-Dawley rat at 40 mg/kg administered via oral gavage measured at 8 hrs by LC-MS/MS method; format: ADME, organism-based; summary of the method: as §2
[8] = Drug uptake in Sprague-Dawley rat brain at 40 mg/kg administered via oral gavage measured at 0.083 hrs by LC-MS/MS method; format: ADME, organism-based; conditions: in vivo, BLD = below limit of detection; summary of the method: as §2
[9] = Drug uptake in Sprague-Dawley rat brain at 40 mg/kg administered via oral gavage measured at 24 hrs by LC-MS/MS method; format: ADME, organism-based; conditions: read-out: Drug uptake; summary of the method: as §2
[10] = Drug uptake in Sprague-Dawley rat brain at 40 mg/kg administered via oral gavage measured at 1 hr by LC-MS/MS method; format: ADME, organism-based; conditions: read-out: Drug uptake; summary of the method: as §2
Rattus norvegicus [11] = assay: Reversal of middle cerebral artery occlusion and reperfusion-induced decrease in body weight in Sprague-Dawley rat assessed as body weight at 20 mg/kg administered via oral gavage as qd for 7 days measured on day 7 post reperfusion (reference value: 82%); format: functional; parameters: scale not given: the % may be the effect or the level left
[12] = Drug uptake in Sprague-Dawley rat brain at 40 mg/kg administered via oral gavage measured at 6 hrs by LC-MS/MS method; format: ADME, organism-based; conditions: read-out: Drug uptake; summary of the method: as §2
[13] = Plasma concentration in Sprague-Dawley rat at 40 mg/kg administered via oral gavage measured at 1 hr by LC-MS/MS method; format: ADME, organism-based; summary of the method: as §2
[14] = Tmax in Sprague-Dawley rat plasma at 40 mg/kg administered via oral gavage by LC-MS/MS method; format: ADME, organism-based
PC-12 [15] = assay: Cytoprotective activity against H2O2-induced damage in rat PC12 cells assessed as cell viability at 10 uM after 24 hrs by MTT assay (reference value: 70.1 +/- 3.7%); format: functional; conditions: PC-12, 24 h, read-out: Activity
Rattus norvegicus [16] = assay: Reversal of middle cerebral artery occlusion and reperfusion-induced death in Sprague-Dawley rat assessed as survival rate at 40 mg/kg administered via oral gavage as qd for 7 days measured on day 7 post reperfusion (reference value: 50%); format: functional; conditions: 168 h
[17] = Drug uptake in Sprague-Dawley rat brain at 40 mg/kg administered via oral gavage measured at 4 hrs by LC-MS/MS method; format: ADME, organism-based; conditions: read-out: Drug uptake; summary of the method: as §2
[18] = Drug uptake in Sprague-Dawley rat brain at 40 mg/kg administered via oral gavage measured at 2 hrs by LC-MS/MS method; format: ADME, organism-based; conditions: read-out: Drug uptake; summary of the method: as §2
[19] = Drug uptake in Sprague-Dawley rat brain at 40 mg/kg administered via oral gavage measured at 12 hrs by LC-MS/MS method; format: ADME, organism-based; conditions: read-out: Drug uptake; summary of the method: as §2
[20] = Ratio of AUC (0 to t) in Sprague-Dawley rat brain to plasma at 40 mg/kg administered via oral gavage; format: ADME, organism-based; conditions: read-out: Ratio AUC
Summary of the method: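 Brain-to-plasma exposure ratio, taken as AUC(0-t) in brain tissue divided by AUC(0-t) in plasma. Male SD rats (260–280 g) received a single 40 mg/kg oral gavage dose and were sampled from 0.083 to 24 h (n = 3 per time point). Brain was homogenized in saline and quantified by LC-MS/MS.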

[21] = Plasma concentration in Sprague-Dawley rat at 40 mg/kg administered via oral gavage measured at 0.5 hrs by LC-MS/MS method; format: ADME, organism-based; summary of the method: as §2
Rattus norvegicus [22] = assay: Reversal of middle cerebral artery occlusion and reperfusion-induced death in Sprague-Dawley rat assessed as survival rate at 80 mg/kg administered via oral gavage as qd for 7 days measured on day 7 post reperfusion (reference value: 50%); format: functional
[23] = Tmax in Sprague-Dawley rat brain at 40 mg/kg administered via oral gavage by LC-MS/MS method; format: ADME, organism-based
[24] = Plasma concentration in Sprague-Dawley rat at 40 mg/kg administered via oral gavage measured at 4 hrs by LC-MS/MS method; format: ADME, organism-based; summary of the method: as §2
[25] = Cmax in Sprague-Dawley rat brain at 40 mg/kg administered via oral gavage by LC-MS/MS method; format: ADME, organism-based; parameters: dose 40 mg/kg, route oral
Cortical neurone [26] = assay: Neuroprotective activity against H2O2-induced damage in Sprague-Dawley rat primary cortical neurons assessed as cell viability at 1 uM after 24 hrs by MTT assay (reference value: 70 +/- 2.6%); format: functional; conditions: read-out: Activity
Rattus norvegicus [27] = assay: Reversal of middle cerebral artery occlusion and reperfusion-induced death in Sprague-Dawley rat assessed as survival rate at 20 mg/kg administered via oral gavage as qd for 7 days measured on day 7 post reperfusion (reference value: 50%); format: functional; conditions: 168 h
[28] = Plasma concentration in Sprague-Dawley rat at 40 mg/kg administered via oral gavage measured at 12 hrs by LC-MS/MS method; format: ADME, organism-based; summary of the method: as §2
PC-12 [29] = assay: Cytoprotective activity against oxygen-glucose deprivation/reoxygenation-induced damage in rat PC12 cells assessed as cell viability at 10 uM after 24 hrs by MTT assay (reference value: 70 +/- 5.1%); format: functional; conditions: PC-12, 24 h, read-out: Activity
[30] = Drug uptake in Sprague-Dawley rat brain at 40 mg/kg administered via oral gavage measured at 0.5 hrs by LC-MS/MS method; format: ADME, organism-based; conditions: read-out: Drug uptake; summary of the method: as §2
[31] = Drug uptake in Sprague-Dawley rat brain at 40 mg/kg administered via oral gavage measured at 0.25 hrs by LC-MS/MS method; format: ADME, organism-based; conditions: in vivo, BLD = below limit of detection; summary of the method: as §2
[32] = Plasma concentration in Sprague-Dawley rat at 40 mg/kg administered via oral gavage measured at 6 hrs by LC-MS/MS method; format: ADME, organism-based; summary of the method: as §2
[33] = Drug uptake in Sprague-Dawley rat brain at 40 mg/kg administered via oral gavage measured at 8 hrs by LC-MS/MS method; format: ADME, organism-based; conditions: read-out: Drug uptake; summary of the method: as §2
Rattus norvegicus [34] = assay: Increase in neurological function in Sprague-Dawley rat middle cerebral artery occlusion and reperfusion model assessed as decrease in forelimb falling number at 20 to 80 mg/kg administered via oral gavage as qd for 7 days measured on day 2 to 7 during compound dosing post reperfusion by grid test; format: functional, organism-based
Summary of the method: (§3)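 Male SD rats (260–280 g) underwent MCAO with reperfusion. They were randomized to model, 80 mg/kg 3-n-butylphthalide, or compound at 20, 40 or 80 mg/kg. Rats without neurological impairment after reperfusion were excluded. Neurological deficit was scored on days 1–7 by the Zea Longa test, and forelimb falls were counted in a grid test.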

[35] = Plasma concentration in Sprague-Dawley rat at 40 mg/kg administered via oral gavage measured at 2 hrs by LC-MS/MS method; format: ADME, organism-based; summary of the method: as §2
[36] = Plasma concentration in Sprague-Dawley rat at 40 mg/kg administered via oral gavage measured at 24 hrs by LC-MS/MS method; format: ADME, organism-based; summary of the method: as §2
Rattus norvegicus [37] = assay: Increase in neurological function in Sprague-Dawley rat middle cerebral artery occlusion and reperfusion model assessed as decrease in behavior deficit at 20 to 80 mg/kg administered via oral gavage as qd for 7 days measured on day 7 post reperfusion by Zea Longa's test; format: functional, organism-based; summary of the method: as §3
[38] = Plasma concentration in Sprague-Dawley rat at 40 mg/kg administered via oral gavage measured at 0.083 hrs by LC-MS/MS method; format: ADME, organism-based; conditions: in vivo, BLD = below limit of detection; summary of the method: as §2
[39] = Cmax in Sprague-Dawley rat plasma at 40 mg/kg administered via oral gavage by LC-MS/MS method; format: ADME, organism-based; parameters: dose 40 mg/kg, route oral
[40] = AUC (0 to t) in Sprague-Dawley rat brain at 40 mg/kg administered via oral gavage by LC-MS/MS method; format: ADME, organism-based; conditions: in vivo
Rattus norvegicus [41] = assay: Anti-cerebral ischemia in Sprague-Dawley rat middle cerebral artery occlusion and reperfusion model assessed as decrease in brain infract volume at 80 mg/kg administered via oral gavage as qd for 7 days measured on day 7 post reperfusion by TTC staining-based assay; format: functional, organism-based; summary of the method: as §1
Rattus norvegicus [42] = assay: Reversal of middle cerebral artery occlusion and reperfusion-induced decrease in body weight in Sprague-Dawley rat assessed as body weight at 80 mg/kg administered via oral gavage as qd for 7 days measured on day 7 post reperfusion (reference value: 82%); format: functional; parameters: scale not given: the % may be the effect or the level left
Rattus norvegicus [43] = assay: Increase in neurological function in Sprague-Dawley rat middle cerebral artery occlusion and reperfusion model assessed as decrease in behavior deficit at 80 mg/kg administered via oral gavage as qd for 7 days measured on day 7 post reperfusion by Zea Longa's test; format: functional, organism-based; summary of the method: as §3

SMILES: CC1=NN(c2ccccc2)C(=O)C1 [EDARAVONE]
- Activity [1]: Active
- viability at 50 µM (Cortical neurone [2]): 86.7%
- viability at 10 µM (Cortical neurone [3]): 85.2%

SMILES: Cc1cc2c([nH]c3ccc(C(C)(C)C)cc32)c2c1OC(C)(C)C=C2
- Activity (Rattus norvegicus [4]): Active
- concentration at 0.25 h [5]: 264 ng/mL
- AUC(0-t) [6]: 18800 ng·h/mL
- concentration at 8 h [7]: 1140 ng/mL
- Drug uptake [8]: Bld
- Activity [1]: Active
- concentration at 24 h [9]: 472 ng/g
- concentration at 1 h [10]: 129 ng/g
- Activity (Rattus norvegicus [11]): 94.7%
- concentration at 6 h [12]: 4720 ng/g
- concentration at 1 h [13]: 324 ng/mL
- Tmax [14]: 6 h
- viability at 10 µM (PC-12 [15]): 96.8%
- survival at 40 mg/kg (Rattus norvegicus [16]): 62.5%
- concentration at 4 h [17]: 3080 ng/g
- concentration at 2 h [18]: 1160 ng/g
- concentration at 12 h [19]: 5330 ng/g
- Kp [20]: 4.3
- concentration at 0.5 h [21]: 157 ng/mL
- Activity (Rattus norvegicus [22]): inactive
- Tmax [23]: 8 h
- concentration at 4 h [24]: 1110 ng/mL
- Cmax [25]: 5890 ng/g
- viability at 1 µM (Cortical neurone [26]): 97.6%
- survival at 20 mg/kg (Rattus norvegicus [27]): 81.3%
- concentration at 12 h [28]: 1040 ng/mL
- viability at 10 µM (PC-12 [29]): 96.1%
- concentration at 0.5 h [30]: 38.5 ng/g
- Drug uptake [31]: Bld
- concentration at 6 h [32]: 1510 ng/mL
- concentration at 8 h [33]: 5890 ng/g
- Activity (Rattus norvegicus [34]): Active
- concentration at 2 h [35]: 871 ng/mL
- concentration at 24 h [36]: 19.6 ng/mL
- Activity (Rattus norvegicus [37]): Active
- viability at 10 µM (Cortical neurone [3]): 119%
- Cp [38]: Bld
- Cmax [39]: 1510 ng/mL
- AUCt [40]: 80618 ng·h/g

SMILES: COc1ccc2c(c1)c1cc(C=O)c3c(c1n2C)C=CC(C)(C)O3
- viability at 10 µM (PC-12 [15]): 93.8%
- viability at 10 µM (PC-12 [29]): 94.4%

SMILES: CCCCC1OC(=O)c2ccccc21 (stereo not drawn) [RAC-3-N-BUTYLPHTHALIDE]
- Activity (Rattus norvegicus [41]): Active
- Activity (Rattus norvegicus [42]): 87.6%
- survival at 80 mg/kg (Rattus norvegicus [22]; 168 h): 68.8%
- Activity (Rattus norvegicus [43]): Active

SMILES: COc1ccc2[nH]c3c4c(c(C=O)cc3c2c1)OC(C)(C)C=C4 [CLAULANSINE F]
- viability at 10 µM (PC-12 [15]): 87.7%
- viability at 10 µM (PC-12 [29]): 93.1%
